From ChEMBL document CHEMBL1131640, “L-carnitine esters as "soft", broad-spectrum antimicrobial amphiphiles” (J Med Chem, 1998)

Legend:
Format in all cases: functional
[1] = system: Enterococcus faecalis; test: Minimal inhibitory concentration against Streptococcus faecalis
Method in brief: (§1)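 Microtiter broth dilution MIC assay. Strains: S. aureus, S. faecalis, E. coli, P. vulgaris and C. albicans were wild-type clinical isolates; S. cerevisiae ATCC 7752, A. fumigatus ATCC 28212, A. niger ATCC 16404 and M. mucedo ATCC 7941.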

[2] = system: Escherichia coli; test: Minimal inhibitory concentration against Escherichia coli; method in brief: as §1
[3] = system: Proteus vulgaris; test: Minimal inhibitory concentration against Proteus vulgaris; method in brief: as §1
[4] = system: Staphylococcus aureus; test: Minimal inhibitory concentration against Staphylococcus aureus; method in brief: as §1
[5] = system: Candida albicans; test: Minimal inhibitory concentration against Candida albicans; method in brief: as §1
[6] = system: Aspergillus fumigatus; test: Minimal inhibitory concentration against Aspergillus fumigatus; method in brief: as §1
[7] = system: Aspergillus niger; test: Minimal inhibitory concentration against Aspergillus niger; method in brief: as §1
[8] = system: Mucor mucedo; test: Minimal inhibitory concentration against Mucor mucedo; method in brief: as §1
[9] = system: Saccharomyces cerevisiae; test: Minimal inhibitory concentration against Saccharomyces cerevisiae; method in brief: as §1

Compound | MIC [1] | MIC [2] | MIC [3] | MIC [4] | MIC [5] | MIC [6] | MIC [7] | MIC [8] | MIC [9]
CCCCCCCCCCCCCOC(=O)C[C@H](C[N+](C)(C)C)OC(=O)CCCCCCC.[Cl-] | 6.25 µg/mL | > 100 µg/mL | > 100 µg/mL | 6.25 µg/mL |  |  |  |  | 
CCCCCC(CCCCC)OC(=O)C[C@H](C[N+](C)(C)C)OC(=O)CC(C)C.[Cl-] | 3.12 µg/mL | 100 µg/mL | > 100 µg/mL | 12.5 µg/mL | 25 µg/mL | > 100 µg/mL | 50 µg/mL | 100 µg/mL | 12.5 µg/mL
CCCCCCCCCCCCCCCCCC(=O)O[C@H](CC(=O)O)C[N+](C)(C)C.[Cl-] | 25 µg/mL | > 100 µg/mL | > 100 µg/mL | > 100 µg/mL | > 100 µg/mL | > 100 µg/mL | > 100 µg/mL | > 100 µg/mL | > 100 µg/mL
CCCCCCCCCCC(=O)O[C@H](CC(=O)OCCCCCCC(F)(F)C(F)(F)C(F)(F)C(F)(F)F)C[N+](C)(C)C.[Cl-] |  | > 100 µg/mL | > 100 µg/mL | 12.5 µg/mL | 12.5 µg/mL | 25 µg/mL | 12.5 µg/mL | 50 µg/mL | 12.5 µg/mL
CCCCCCCCCCCOC(=O)C[C@H](C[N+](C)(C)C)OC(=O)CCCCCCC.[Cl-] | 3.12 µg/mL | 25 µg/mL | > 100 µg/mL | 3.12 µg/mL |  |  |  |  | > 100 µg/mL
CCCCCCCCCCCCOC(=O)C[C@H](C[N+](C)(C)C)OC(=O)CC(C)C.[Cl-] | 3.12 µg/mL | 100 µg/mL | > 100 µg/mL | 3.12 µg/mL |  |  |  |  | 1.56 µg/mL
CCCCCCCCCCCCOC(=O)C[C@H](C[N+](C)(C)C)OC(=O)C(C)C.[Cl-] | 3.12 µg/mL | 25 µg/mL | 100 µg/mL | 6.25 µg/mL |  |  |  |  | 
CCCCCCCOC(=O)C[C@H](C[N+](C)(C)C)OC(=O)CCCCCCCCCBr.[Cl-] | 3.12 µg/mL | 50 µg/mL | 100 µg/mL | 3.12 µg/mL | 3.12 µg/mL | 6.25 µg/mL | 6.25 µg/mL | 25 µg/mL | > 100 µg/mL
CCCCCCCCCCCC(=O)O[C@H](CC(=O)OCCOc1ccccc1)C[N+](C)(C)C.[Cl-] | 3.12 µg/mL | 50 µg/mL | 100 µg/mL | 6.25 µg/mL | 3.12 µg/mL | 12.5 µg/mL | 12.5 µg/mL | 25 µg/mL | 3.12 µg/mL
CCCCCCCCCCCCCOC(=O)C[C@H](C[N+](C)(C)C)OC(=O)CC(C)C.[Cl-] | 1.56 µg/mL | 100 µg/mL | 100 µg/mL | 3.12 µg/mL |  |  |  |  | 
CCCCCCCCCCCCCCCCOC(=O)C[C@H](C[N+](C)(C)C)OC(=O)CC(C)C.[Cl-] | 3.12 µg/mL | > 100 µg/mL | > 100 µg/mL | 6.25 µg/mL |  |  |  |  | 3.12 µg/mL
CCCCCCCCCCC(=O)O[C@H](CC(=O)OCCOc1ccccc1)C[N+](C)(C)C.[Cl-] | 3.12 µg/mL | 25 µg/mL | 50 µg/mL | 6.25 µg/mL | 3.12 µg/mL | 25 µg/mL | 25 µg/mL | 50 µg/mL | 12.5 µg/mL
CCCCCCCCCCCCCOC(=O)C[C@H](C[N+](C)(C)C)OC(=O)CCCCCCCCCC.[Cl-] | 25 µg/mL | > 100 µg/mL | > 100 µg/mL | 50 µg/mL | 25 µg/mL | > 100 µg/mL | 100 µg/mL | 50 µg/mL | 25 µg/mL
CCCCCCCCCCCOC(=O)C[C@H](C[N+](C)(C)C)OC(=O)CC(C)C.[Cl-] | 3.12 µg/mL | 25 µg/mL | 50 µg/mL | 6.25 µg/mL |  |  |  |  | 
CCCCCCCCCCCOC(=O)C[C@H](C[N+](C)(C)C)OC(=O)CCCCCCCCCC.[Cl-] | 3.12 µg/mL | > 100 µg/mL | > 100 µg/mL | > 100 µg/mL |  |  |  |  | > 100 µg/mL
CCCCCCCCCCCCCOC(=O)C[C@H](C[N+](C)(C)C)OC(=O)CCCCCC.[Cl-] | 3.12 µg/mL | > 100 µg/mL | > 100 µg/mL | 6.25 µg/mL |  |  |  |  | 
CC(C)CC(=O)O[C@H](CC(=O)OCCCCCCC(F)(F)C(F)(F)C(F)(F)C(F)(F)F)C[N+](C)(C)C.[Cl-] | 6.25 µg/mL | > 100 µg/mL | 100 µg/mL | 12.5 µg/mL | 12.5 µg/mL | 100 µg/mL | 50 µg/mL | 50 µg/mL | 25 µg/mL

Compound | MIC [1] | MIC [2] | MIC [3] | MIC [4] | MIC [5] | MIC [6] | MIC [7] | MIC [8] | MIC [9]
C=CCCCCCCCCCOC(=O)C[C@H](C[N+](C)(C)C)OC(=O)CC(C)C.[Cl-] | 3.12 µg/mL | 25 µg/mL | 50 µg/mL | 12.5 µg/mL | 6.25 µg/mL | 12.5 µg/mL | 6.25 µg/mL | 12.5 µg/mL | 6.25 µg/mL
CCCCCCCCCCCC(=O)O[C@H](CC(=O)OCCC(F)(F)C(F)(F)C(F)(F)C(F)(F)C(F)(F)C(F)(F)F)C[N+](C)(C)C.[Cl-] | > 100 µg/mL | > 100 µg/mL | > 100 µg/mL | > 100 µg/mL | > 100 µg/mL | > 100 µg/mL | > 100 µg/mL | > 100 µg/mL | > 100 µg/mL
CCCCCCCOC(=O)C[C@H](C[N+](C)(C)C)OC(=O)CCOc1ccccc1.[Cl-] | > 100 µg/mL | > 100 µg/mL | > 100 µg/mL | > 100 µg/mL | > 100 µg/mL | > 100 µg/mL | > 100 µg/mL | > 100 µg/mL | > 100 µg/mL
CCCCCCCCCCOC(=O)C[C@H](C[N+](C)(C)C)OC(=O)CCCCCC.[Cl-] | 3.12 µg/mL | 25 µg/mL | 50 µg/mL | 3.12 µg/mL | 3.12 µg/mL | 25 µg/mL | 25 µg/mL | 50 µg/mL | 3.12 µg/mL
CCCCCCCCCCCCCOC(=O)C[C@H](C[N+](C)(C)C)OC(=O)C(C)CCCC.[Cl-] (some centres undefined) | 6.25 µg/mL | > 100 µg/mL | > 100 µg/mL | 6.25 µg/mL |  |  |  |  | 
CCCCCCCCOC(=O)C[C@H](C[N+](C)(C)C)OC(=O)CC(C)C.[Cl-] | 50 µg/mL | > 100 µg/mL | > 100 µg/mL | 50 µg/mL | > 100 µg/mL | > 100 µg/mL | > 100 µg/mL | > 100 µg/mL | > 100 µg/mL
CCCCCCCCCCCOC(=O)C[C@H](C[N+](C)(C)C)OC(=O)CCCBr.[Cl-] | 3.12 µg/mL | 50 µg/mL | 100 µg/mL | 6.25 µg/mL | 3.12 µg/mL | 12.5 µg/mL | 12.5 µg/mL | 25 µg/mL | 3.12 µg/mL
CCCCCCCCCCCOC(=O)C[C@@H](O)C[N+](C)(C)C.[Cl-] | 25 µg/mL | > 100 µg/mL | > 100 µg/mL | 12.5 µg/mL | > 100 µg/mL | > 100 µg/mL | > 100 µg/mL | > 100 µg/mL | > 100 µg/mL
CCCCCCCCCCOC(=O)C[C@H](C[N+](C)(C)C)OC(=O)CC(C)C.[Cl-] | 6.25 µg/mL | 50 µg/mL | > 100 µg/mL | 12.5 µg/mL | 3.12 µg/mL | 50 µg/mL | 25 µg/mL | 100 µg/mL | 3.12 µg/mL
CCCCCCCCCCCCCCCCOC(=O)C[C@@H](O)C[N+](C)(C)C.[Cl-] | 3.12 µg/mL | > 100 µg/mL | > 100 µg/mL | 6.25 µg/mL | 6.25 µg/mL | 6.25 µg/mL | 3.12 µg/mL | 6.25 µg/mL | > 100 µg/mL
CCCCCCCCCCCOC(=O)C[C@H](C[N+](C)(C)C)OC(=O)CCC(C)C.[Cl-] | 1.56 µg/mL | 25 µg/mL | > 100 µg/mL | 3.12 µg/mL |  |  |  |  | 
CCCCCCCCCCCCCOC(=O)C[C@H](C[N+](C)(C)C)OC(=O)CCCCCCCC.[Cl-] | 6.25 µg/mL | > 100 µg/mL | > 100 µg/mL | 12.5 µg/mL | 12.5 µg/mL | 100 µg/mL | 25 µg/mL | 50 µg/mL | 12.5 µg/mL
CCCCCCCCCCCOC(=O)C[C@H](C[N+](C)(C)C)OC(=O)CCCCCC.[Cl-] | 1.56 µg/mL | 25 µg/mL | 100 µg/mL | 3.12 µg/mL | 3.12 µg/mL | 3.12 µg/mL | 3.12 µg/mL | 6.25 µg/mL | 3.12 µg/mL
CC(C)CC(=O)O[C@H](CC(=O)OCCCCCCCCCCCBr)C[N+](C)(C)C.[Cl-] | 6.25 µg/mL | 100 µg/mL | 100 µg/mL | 12.5 µg/mL | 6.25 µg/mL | 25 µg/mL | 50 µg/mL | 50 µg/mL | > 100 µg/mL
CCCCCCCCOC(=O)C[C@H](C[N+](C)(C)C)OC(=O)CCCCCCCC.[Cl-] | 3.12 µg/mL | 25 µg/mL | 50 µg/mL | 3.12 µg/mL | 3.12 µg/mL | 12.5 µg/mL | 6.25 µg/mL | 25 µg/mL | 3.12 µg/mL
CCCCCCCCCCCCOC(=O)C[C@H](C[N+](C)(C)C)OC(=O)CCCCCC.[Cl-] | 1.56 µg/mL | > 100 µg/mL | > 100 µg/mL | 3.12 µg/mL | 3.12 µg/mL | 3.12 µg/mL | 6.25 µg/mL | 12.5 µg/mL | 3.12 µg/mL
CCCCCCCCCCC(=O)O[C@H](CC(=O)OCCC(F)(F)C(F)(F)C(F)(F)C(F)(F)C(F)(F)C(F)(F)C(F)(F)C(F)(F)F)C[N+](C)(C)C.[Cl-] | > 100 µg/mL | > 100 µg/mL | > 100 µg/mL | > 100 µg/mL | > 100 µg/mL | > 100 µg/mL | > 100 µg/mL | > 100 µg/mL | > 100 µg/mL
